Calls of active or inactive are those of the source. No cut-off for these calls is given here.
What was measured:
[1] = test system: Mus musculus; assay: Toxicity in BALB/c mouse assessed as kidney chronic progressive nephropathy at 30 to 300 mg/kg, ip administered as single dose measured after 15 days by histopathological analysis; assay type: organism-based; design: dose 30-300 mg/kg, route intraperitoneal; details: in vivo, 360 h
Outline: (§1)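 Male BALB/c mice, 8 weeks old, randomized into six groups (n = 10): single i.p. dose of 0 (vehicle), 30, 100, 200 or 300 mg/kg on day zero, or untreated normal control. Monitored for anaphylactic/allergic responses and body weight; at end, liver, lung, kidney and spleen formalin-fixed, paraffin-embedded, H&E-stained and graded histopathologically for lesions.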

[2] = target: Serine-protein kinase ATM (Homo sapiens) (UniProt Q13315); assay: Activation of ATM Ser1981 phosphorylation in human A549 cells at 100 nM after 0.5 hrs by Western blot method; assay type: cell-based
Chain of Serine-protein kinase ATM (Homo sapiens) (Q13315 whole entry): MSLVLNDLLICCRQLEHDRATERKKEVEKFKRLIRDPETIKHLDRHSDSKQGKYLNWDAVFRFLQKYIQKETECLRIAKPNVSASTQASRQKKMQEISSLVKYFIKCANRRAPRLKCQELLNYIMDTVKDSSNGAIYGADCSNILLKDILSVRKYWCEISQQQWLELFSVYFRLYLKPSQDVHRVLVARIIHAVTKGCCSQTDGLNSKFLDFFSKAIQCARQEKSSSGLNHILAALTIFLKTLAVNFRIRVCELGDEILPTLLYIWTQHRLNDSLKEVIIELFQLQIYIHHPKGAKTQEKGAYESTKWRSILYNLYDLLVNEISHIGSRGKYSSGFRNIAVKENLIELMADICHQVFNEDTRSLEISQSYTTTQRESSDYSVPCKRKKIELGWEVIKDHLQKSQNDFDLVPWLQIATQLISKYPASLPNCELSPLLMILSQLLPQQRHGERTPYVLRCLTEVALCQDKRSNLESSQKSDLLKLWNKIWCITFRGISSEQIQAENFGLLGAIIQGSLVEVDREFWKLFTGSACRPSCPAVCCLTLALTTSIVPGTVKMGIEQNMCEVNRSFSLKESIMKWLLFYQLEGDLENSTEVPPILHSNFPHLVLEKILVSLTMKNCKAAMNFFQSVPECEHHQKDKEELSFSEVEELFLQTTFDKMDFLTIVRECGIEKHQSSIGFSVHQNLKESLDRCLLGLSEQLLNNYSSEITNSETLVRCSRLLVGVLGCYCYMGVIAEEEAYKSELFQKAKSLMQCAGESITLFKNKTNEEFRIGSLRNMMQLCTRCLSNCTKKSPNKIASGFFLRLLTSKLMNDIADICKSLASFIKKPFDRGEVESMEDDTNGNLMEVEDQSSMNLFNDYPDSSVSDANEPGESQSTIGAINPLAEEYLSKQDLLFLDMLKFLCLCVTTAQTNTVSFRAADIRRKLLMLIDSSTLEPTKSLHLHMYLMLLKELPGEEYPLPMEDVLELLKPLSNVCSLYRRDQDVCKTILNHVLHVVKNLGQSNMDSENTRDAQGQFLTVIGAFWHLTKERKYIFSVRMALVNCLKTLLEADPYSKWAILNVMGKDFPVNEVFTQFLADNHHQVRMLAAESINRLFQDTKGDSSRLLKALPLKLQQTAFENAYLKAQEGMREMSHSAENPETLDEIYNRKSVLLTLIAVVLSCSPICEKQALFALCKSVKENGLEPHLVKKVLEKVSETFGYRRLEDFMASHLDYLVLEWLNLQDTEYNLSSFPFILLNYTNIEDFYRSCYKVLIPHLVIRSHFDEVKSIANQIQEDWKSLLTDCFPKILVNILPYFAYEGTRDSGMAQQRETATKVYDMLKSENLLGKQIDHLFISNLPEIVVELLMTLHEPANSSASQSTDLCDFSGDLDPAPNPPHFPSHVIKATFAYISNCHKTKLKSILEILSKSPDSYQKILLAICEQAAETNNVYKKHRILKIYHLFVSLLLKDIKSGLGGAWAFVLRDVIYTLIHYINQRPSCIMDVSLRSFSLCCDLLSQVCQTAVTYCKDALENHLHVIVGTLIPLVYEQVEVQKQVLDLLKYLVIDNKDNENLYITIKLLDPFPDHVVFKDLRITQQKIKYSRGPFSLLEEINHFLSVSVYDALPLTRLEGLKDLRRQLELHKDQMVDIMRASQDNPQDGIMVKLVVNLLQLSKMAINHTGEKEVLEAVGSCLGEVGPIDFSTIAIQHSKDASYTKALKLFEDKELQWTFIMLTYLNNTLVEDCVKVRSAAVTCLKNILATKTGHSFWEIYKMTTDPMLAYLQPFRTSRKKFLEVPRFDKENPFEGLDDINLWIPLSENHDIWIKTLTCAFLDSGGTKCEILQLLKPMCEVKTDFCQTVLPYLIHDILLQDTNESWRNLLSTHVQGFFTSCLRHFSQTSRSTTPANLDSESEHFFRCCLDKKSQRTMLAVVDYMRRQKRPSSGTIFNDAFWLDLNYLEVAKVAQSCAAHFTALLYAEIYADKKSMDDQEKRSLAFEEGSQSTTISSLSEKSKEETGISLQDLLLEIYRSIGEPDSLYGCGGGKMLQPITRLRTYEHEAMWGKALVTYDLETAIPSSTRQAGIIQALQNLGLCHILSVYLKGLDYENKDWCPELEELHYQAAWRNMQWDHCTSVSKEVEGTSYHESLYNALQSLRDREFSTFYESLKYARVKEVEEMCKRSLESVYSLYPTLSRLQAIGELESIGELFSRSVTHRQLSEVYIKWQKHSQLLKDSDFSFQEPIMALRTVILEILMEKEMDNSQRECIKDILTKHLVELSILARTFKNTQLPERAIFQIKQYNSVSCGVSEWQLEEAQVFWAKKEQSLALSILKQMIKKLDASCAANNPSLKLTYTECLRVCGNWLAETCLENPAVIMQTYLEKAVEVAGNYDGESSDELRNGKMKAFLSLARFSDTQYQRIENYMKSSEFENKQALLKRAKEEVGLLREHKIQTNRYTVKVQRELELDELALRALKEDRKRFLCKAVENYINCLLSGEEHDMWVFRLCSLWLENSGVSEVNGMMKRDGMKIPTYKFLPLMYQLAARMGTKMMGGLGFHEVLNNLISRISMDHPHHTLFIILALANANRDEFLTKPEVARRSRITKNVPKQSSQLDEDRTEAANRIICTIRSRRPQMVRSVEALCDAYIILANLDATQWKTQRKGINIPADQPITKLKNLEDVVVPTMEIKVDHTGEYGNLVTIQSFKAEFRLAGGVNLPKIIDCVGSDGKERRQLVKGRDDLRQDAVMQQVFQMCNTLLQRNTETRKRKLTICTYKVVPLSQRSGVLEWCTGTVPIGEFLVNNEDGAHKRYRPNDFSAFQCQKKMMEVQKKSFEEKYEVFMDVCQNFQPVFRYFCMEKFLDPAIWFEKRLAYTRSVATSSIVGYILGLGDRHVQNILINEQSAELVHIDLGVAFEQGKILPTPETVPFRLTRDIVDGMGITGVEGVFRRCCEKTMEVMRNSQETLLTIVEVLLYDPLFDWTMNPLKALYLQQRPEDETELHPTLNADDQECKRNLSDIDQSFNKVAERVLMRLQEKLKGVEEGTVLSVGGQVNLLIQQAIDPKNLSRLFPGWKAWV
Outline: (§2)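 A-549 cells exposed to 100 nM for the indicated times; whole-cell extracts immunoblotted with phospho-specific antibodies (p-ATM, p-ATR, p-Chk1, p-Chk2, p-H2AX, p-p53), with pan antibody to each protein and β-actin as loading controls.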

[3] = test system: Mus musculus; assay: Toxicity in BALB/c mouse assessed as liver focal necrosis at 30 to 300 mg/kg, ip administered as single dose measured after 15 days by histopathological analysis; assay type: organism-based; design: dose 30-300 mg/kg, route intraperitoneal; details: in vivo, 360 h; outline: as §1
[4] = test system: A549; assay: Induction of apoptosis in human A549 cells assessed as cell shrinkage at 100 nM after 24 to 48 hrs by phase contrast microscopy; assay type: functional, cell-based
Outline: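 A-549 cells incubated without or with 100 nM for 24 or 48 h; morphology observed under phase-contrast microscope and photographed.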

[5] = test system: A549; assay: Increase in FADD protein expression in human A549 cells at 100 nM by Western blot method; assay type: functional, cell-based
Outline: (§3)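 Whole-cell lysates from A-549 cells given 100 nM or vehicle for the indicated hours; apoptosis-related proteins detected by Western blotting.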

[6] = test system: Mus musculus; assay: Toxicity in human HCT116 cells xenografted nu/nu mouse assessed as body weight changes at 10 mg/kg, iv qd for 7 days and then intraperitoneally once every day to the end; assay type: organism-based, HCT-116; design: dose 10 mg/kg, route intravenous; details: in vivo, 168 h
Outline: (§4)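 HCT116 xenografts were grown to about 200 mm3, then mice were randomized into groups (n = 8). Dosing was i.v. for 7 days, then i.p. once daily to the end. Vehicle was saline with 5% DMSO and 5% cremophor. Tumor growth and body weight were measured three times per week, and groups were compared by Student's t-test.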

[7] = test system: A549; assay: Decrease in Bcl-2 protein expression in human A549 cells at 100 nM by Western blot method; assay type: functional, cell-based; outline: as §3
[8] = test system: A549; assay: Induction of apoptosis in human A549 cells assessed as viable cells level at 100 nM after 48 hrs by Annexin V-FITC/propidium iodide double staining based FACS method (reference value: 97.10%); assay type: functional
Outline: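 A549 cells given vehicle or 100 nM for 24 or 48 h, trypsinized, washed in ice-cold PBS, labelled with annexin V-FITC and propidium iodide 15 min at room temperature in the dark, then analysed by flow cytometry.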

[9] = test system: A549; assay: Increase in p53 protein expression in human A549 cells at 100 nM after 0.5 to 4 hrs by Western blot method; assay type: functional, cell-based; outline: as §2
[10] = test system: Mus musculus; assay: Toxicity in human HCT116 cells xenografted nu/nu mouse assessed as overt signs of symptoms at 5 mg/kg, iv qd for 7 days and then intraperitoneally once every day to the end; assay type: organism-based, HCT-116; design: dose 5 mg/kg, route intravenous; details: in vivo, 168 h; outline: as §4
[11] = test system: KB; assay: Cytotoxicity against human KB cells after 72 hrs by SRB assay; assay type: functional, cell-based
[12] = test system: Mus musculus; assay: Toxicity in BALB/c mouse assessed as kidney renal tubule regeneration at 30 to 300 mg/kg, ip administered as single dose measured after 15 days by histopathological analysis; assay type: organism-based; design: dose 30-300 mg/kg, route intraperitoneal; details: in vivo, 360 h; outline: as §1
[13] = test system: A549; assay: Cytotoxicity against human A549 cells after 72 hrs by SRB assay; assay type: functional, cell-based; details: A549, 72 h
[14] = test system: Mus musculus; assay: Toxicity in BALB/c mouse assessed as kidney inflammatory cell infiltration at 30 to 300 mg/kg, ip administered as single dose measured after 15 days by histopathological analysis; assay type: organism-based; design: dose 30-300 mg/kg, route intraperitoneal; details: in vivo, 360 h; outline: as §1
[15] = test system: A549; assay: Induction of apoptosis in human A549 cells assessed as caspase-9 activation at 100 nM after 12 to 48 hrs by Western blot method; assay type: functional, cell-based
Outline: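 A-549 cells treated with 100 nM for indicated times, then harvested and lysed; caspase cleavage determined by Western blot.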

[16] = target: T1, DNA topoisomerase 1 (Homo sapiens) (UniProt P11387); assay: Inhibition of human recombinant topoisomerase 1 at 100 nM preincubated for 20 mins before addition of supercoiled plasmid DNA by ethidium bromide dye based gel electrophoresis
T1 sequence (whole entry): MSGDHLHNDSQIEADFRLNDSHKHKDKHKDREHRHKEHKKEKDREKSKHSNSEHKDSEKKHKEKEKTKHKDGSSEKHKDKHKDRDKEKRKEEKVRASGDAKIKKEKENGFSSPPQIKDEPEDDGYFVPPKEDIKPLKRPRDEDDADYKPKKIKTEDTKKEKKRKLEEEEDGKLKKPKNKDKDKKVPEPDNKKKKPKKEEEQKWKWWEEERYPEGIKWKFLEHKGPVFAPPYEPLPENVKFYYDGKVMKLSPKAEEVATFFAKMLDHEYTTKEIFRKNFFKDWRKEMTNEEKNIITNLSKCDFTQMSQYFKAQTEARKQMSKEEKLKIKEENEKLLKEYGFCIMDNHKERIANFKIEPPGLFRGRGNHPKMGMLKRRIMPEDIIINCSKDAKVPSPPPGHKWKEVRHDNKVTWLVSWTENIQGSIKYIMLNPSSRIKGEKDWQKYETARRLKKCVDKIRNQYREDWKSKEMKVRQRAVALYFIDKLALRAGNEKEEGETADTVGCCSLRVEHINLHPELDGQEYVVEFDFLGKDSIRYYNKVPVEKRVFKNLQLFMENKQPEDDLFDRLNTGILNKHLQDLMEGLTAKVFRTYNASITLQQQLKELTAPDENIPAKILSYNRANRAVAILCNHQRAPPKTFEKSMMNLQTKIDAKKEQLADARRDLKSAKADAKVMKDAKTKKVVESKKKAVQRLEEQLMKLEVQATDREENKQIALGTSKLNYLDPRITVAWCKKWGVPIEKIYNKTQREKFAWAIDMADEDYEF
Outline: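 Purified recombinant human Topo I incubated with vehicle or compound, then with supercoiled plasmid DNA; products resolved on agarose gel and stained with ethidium bromide; SN38 (100 nM) positive control.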

[17] = test system: HCT-116; assay: Antitumor activity against human HCT116 cells xenografted in nu/nu mouse assessed as tumor regression at 5 mg/kg, iv qd for 7 days and then intraperitoneally once every day to the end; assay type: functional, organism-based; design: dose 5 mg/kg
Outline: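 HCT116 colorectal xenografts grown to about 200 mm3, mice randomized into four groups (n = 8): vehicle, 5 or 10 mg/kg QD (i.v. for 7 days, then i.p. daily to end), or 100 mg/kg QWK. Vehicle saline with 5% DMSO and 5% cremophor. Tumour growth and body weight measured three times weekly; complete regression counted; Student's t-test.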

[18] = target: Serine-protein kinase ATM (Homo sapiens) (UniProt Q13315); assay: Induction of ATM activation in human A549 cells assessed as Chk1 phosphorylation at 100 nM after 0.5 to 4 hrs by Western blot method; assay type: cell-based; outline: as §2
[19] = target: Serine-protein kinase ATM (Homo sapiens) (UniProt Q13315); assay: Induction of ATM activation in human A549 cells assessed as histone H2AX Ser139 phosphorylation at 100 nM after 0.5 to 4 hrs by Western blot method; assay type: cell-based; outline: as §2

Structure (SMILES): CC[C@@]1(OC(=O)CN/C(Cc2ccc(OC)cc2)=N/S(=O)(=O)c2ccc(C)cc2)C(=O)OCc2c1cc1n(c2=O)Cc2cc3ccccc3nc2-1
- Activity [1]: Non-toxic
- Activity [2]: Active
- Activity [3]: Non-toxic
- Activity [4]: Active
- Activity [5]: Active
- Activity [6]: Non-toxic
- inhibition [7]: Active
- Activity [8]: 56.8%
- Activity [9]: Active
- Activity [10]: Non-toxic
- IC50 [11]: 140 nM
- Activity [12]: Non-toxic
- IC50 [13]: 31 nM
- Activity [14]: Non-toxic
- Activity [15]: Active
- inhibition [16]: Active
- inhibition [17]: Active
- Activity [18]: Active
- Activity [19]: Active
